ATG4B inhibitor: ATG4B (human) cysteine protease inhibition; Q9Y4P1; ATG4B cleavage of LC3-PLA2, NBD-HPC fluorescence, 1 h; hit rate 0.51% among 340,000; inhibition, % at 8.33 µM; in the data active means inhibition above about 40%
Exocytosis inh: lytic granule exocytosis inhibition. TALL-104 LAMP-1 surface exposure, flow cytometry; cells stimulated with thapsigargin and PMA. inhibition, % at 10 µM. hit rate 0.66% among 360,000. AID 651702;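 active means inhibition above about 55%, limit read from the data; inconclusive means no clear call, values can overlap the other calls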
Arrestin-AP2 inh: inhibitors of human beta-arrestin and AP2 interaction. inhibition, % at 10 µM. hit rate 0.31% among 340,000. AID 504490. FITC-arrestin peptide / GST-AP2 beads, flow cytometry; AP2 beta2 appendage carries R879A mutation;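 active means inhibition above a set limit, near 3 SD of compounds lacking own fluorescence, cut at about 54% in these data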;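 further: plate controls were DMSO wells for no effect and 5 µM unlabelled arrestin peptide for full effect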
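Measured by: flow cytometry, FL1 (488/535 nm); Material: AP2 appendage R879A on GSH beads; Evaluation: percent response; Timing: pre-incubation 12 min, peptide binding 1 h, room temperature; Also added: 50 nM FITC-arrestin peptide; Medium: PBS with 0.05% Tween 20 and 0.1% BSA.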
NRP1-CendR mod: alters CendR peptide binding to human NRP-1; inhibition, % at 25 µM; AID 602438; hit rate 0.85% among 360,000; FAM-RPARPAR peptide binding to NRP-1, fluorescence polarization; O14786;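 active means inhibition or corrected inhibition above about 18%, plus a signal ratio from 0.5 to 1.5, limit read from the data, passing the limit was not always enough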
Myeloid diff 2: compounds promoting myeloid differentiation. ER-HoxA9 myeloid progenitors, lysozyme-GFP differentiation, flow cytometry. calls only at 10 µM. hit rate 1% among 360,000;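 active means normalized GFP-positive differentiation at or above the plate's own cutoff, the solvent-only control mean plus 3 SD; inconclusive means no clear call, values can overlap the other calls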;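 further: cells exposed to compound for four days before flow analysis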
ABCB6 inh 2: human ABCB6 transporter inhibition; AID 602162; K562-ABCB6 porphyrin accumulation, flow cytometry, 1 h; stronger effect = lower value; fluorescence ratio to DMSO, % at 10 µM; hit rate 0.19% among 360,000;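 active means fluorescence ratio to DMSO below 75%, the collection mean minus 3 SD; inconclusive means too few cells collected in the well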;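 further: signal is porphyrin accumulated inside mitochondria; 100% equals median channel fluorescence of DMSO control wells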
Target sequence (Q9NP58 whole entry, looked up): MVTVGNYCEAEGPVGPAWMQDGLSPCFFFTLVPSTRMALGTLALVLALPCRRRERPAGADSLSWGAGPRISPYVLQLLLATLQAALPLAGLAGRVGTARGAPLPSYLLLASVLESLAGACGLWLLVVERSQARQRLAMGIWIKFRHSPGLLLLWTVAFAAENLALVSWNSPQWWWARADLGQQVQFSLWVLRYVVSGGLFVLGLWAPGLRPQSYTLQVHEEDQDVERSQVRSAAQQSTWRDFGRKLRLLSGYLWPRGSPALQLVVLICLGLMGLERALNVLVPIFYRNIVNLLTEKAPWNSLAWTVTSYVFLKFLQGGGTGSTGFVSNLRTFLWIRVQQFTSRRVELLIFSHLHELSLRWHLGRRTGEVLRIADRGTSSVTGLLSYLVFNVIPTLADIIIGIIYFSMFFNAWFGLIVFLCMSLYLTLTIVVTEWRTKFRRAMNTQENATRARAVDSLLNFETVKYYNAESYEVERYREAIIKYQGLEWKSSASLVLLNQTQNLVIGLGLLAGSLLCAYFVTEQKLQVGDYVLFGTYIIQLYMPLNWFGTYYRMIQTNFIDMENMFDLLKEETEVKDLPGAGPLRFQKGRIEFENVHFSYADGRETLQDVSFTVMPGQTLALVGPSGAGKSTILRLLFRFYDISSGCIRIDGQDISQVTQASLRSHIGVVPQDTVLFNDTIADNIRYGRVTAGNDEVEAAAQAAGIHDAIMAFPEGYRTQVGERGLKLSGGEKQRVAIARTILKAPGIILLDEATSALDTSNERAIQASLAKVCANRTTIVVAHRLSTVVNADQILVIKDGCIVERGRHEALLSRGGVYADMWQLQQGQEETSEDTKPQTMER
* = called active by the depositor; i = inactive; ? = inconclusive; . = not tested or not shown; + = active, no number. This is a sample that favours compounds with a hit; in the whole collection about 3.3% have one here.

SMILES	ATG4B inhibitor	Exocytosis inh	Arrestin-AP2 inh	NRP1-CendR mod	Myeloid diff 2	ABCB6 inh 2
COC(=O)c1ccn(CC(=O)NC2CCCCC2)n1	-5.2	2.6	-14.1	15.3	+	103.0
Cc1cc(/C=N\NC(=O)CC(=O)NC2CCCCC2)c(C)n1-c1ccc(Cl)c(Cl)c1	13.2	0.0	10.3	4.3	+	101.0
Cc1cccc2c1NC(=O)C2(O)N1CCCC(C)C1 (stereo unspecified)	-7.0	-0.7	2.5	-1.8	i	94.0
COc1cc(OC)nc(NC(=O)COC(=O)c2cccc(Cl)c2)n1	-3.4	-0.7	0.8	32.2*	i	98.0
COc1ccc(Nc2nc3cc(C)ccc3cc2C#N)cc1	0.6	1.8	6.1	11.1	+	151.0
COc1ccc(C(=O)C2CCCN(Cc3ccc(C#CCCO)cc3)C2)cc1F (stereo unspecified)	16.6	-0.8	4.4	13.7	+	114.0
Cc1nn(-c2ccccc2)cc1/C=N/NC(N)=S	4.5	16.0	14.2	-3.6	i	95.0
CN(CC(=O)Nc1cccc(F)c1)CC(=O)Nc1ccccc1Oc1ccccc1	-0.7	4.4	0.8	8.6	i	99.0
CCOc1ccccc1NC(=O)Nc1ccc2c(c1)OCO2	-7.7	-3.6	-10.9	3.3	i	99.0
Cc1ccccc1C(=O)OCC(=O)NCc1ccco1	-6.5	61.5*	17.0	-9.5	i	96.0
O=C(NC1CCCc2ccccc21)c1ccc(Br)cc1 (stereo unspecified)	5.3	-4.3	-5.4	-5.3	i	99.0
COc1ccc(-c2cc(=O)c3cc(OC)ccc3[nH]2)cc1	-3.2	-1.0	24.1	-19.6	+	95.0
COc1ccccc1N(CC(=O)NC1CCCC1)C(=O)CNC(=O)c1cccs1	2.5	-13.0	-4.0	11.0	i	95.0
Cc1ccc(-n2sc3cc(F)ccc3c2=O)c(C)c1	.	41.6	.	3.6	i	100.0
CCc1ccc2[nH]c(=O)c(CN(CCN(C)C)C(=S)NCc3ccco3)cc2c1	-8.2	0.7	38.5	-31.8	i	105.0
COc1cc(N=c2ssnc2Cl)cc(OC)c1OC	-6.2	99.3*	25.6	-7.7	i	99.0
COc1cc(/C=N/NC(=O)c2cccnc2)ccc1OC(=O)c1ccc([N+](=O)[O-])cc1	1.2	76.0*	3.6	4.4	i	93.0
CC1C(=O)NN=C1C(=O)N/N=C\C(Br)=C\c1ccccc1 (stereo unspecified)	-5.6	1.3	-2.6	0.0	+	98.0
CC(=O)COc1ccc2c(c1C)O/C(=C\c1ccco1)C2=O	-0.3	2.0	-20.6	-6.4	+	184.0
NC(N)=NN=C1c2ccccc2-c2ccccc21	-3.7	-18.8	-209.6	6.6	+	359.0
CC(C)c1ccc(C(=O)N2CCCC(c3cc(C(=O)Nc4ccc5c(c4)OCO5)no3)C2)cc1 (stereo unspecified)	.	-7.7	.	22.4*	i	94.0
O=C(CCC(=O)c1ccc(Cl)cc1)OCc1nc2ccsc2c(=O)[nH]1	-13.8	5.7	39.5	-9.0	i	96.0
CN1\C(=C/C=C/C=C/C=[N+](C)C)C(C)(C)c2ccccc21	11.0	-19.5	14.5	-260.8	+	i
O=C(c1ccc(-c2nnc(Nc3cccc(Cl)c3)c3ccccc23)cc1)N1C[C@H]2C[C@H](C1)c1cccc(=O)n1C2	-7.5	-1.6	4.2	-13.9	i	96.0
CC(C)(C)NC(=O)C1Cc2ccccc2CN1C(=O)Nc1cccc(Cl)c1 (stereo unspecified)	-13.5	-2.8	18.3	6.9	i	91.0
SMILES	ATG4B inhibitor	Exocytosis inh	Arrestin-AP2 inh	NRP1-CendR mod	Myeloid diff 2	ABCB6 inh 2
COc1ccc(NC(=O)CSc2nnnn2-c2ccc(F)cc2)cc1	0.8	9.3	7.4	-7.1	i	97.0
COC1=CC(=Cc2c(N)n3nc(CC(=O)N4CCCCC4)sc3nc2=O)C=C(OC)C1=O	-2.6	-2.0	15.3	-199.9	+	157.0
Cc1cccc(OCc2n(CC(=O)OC3CC(C)CCC3C(C)C)c3ccccc3[n+]2C)c1 (stereo unspecified)	13.2	89.0*	0.2	9.1	i	96.0
O=c1ccc(-c2ccccc2)nn1Cc1ccccc1	0.5	-2.1	-12.0	-0.9	i	95.0
CCOC(=O)c1cnc(-n2nc(C)cc2C)nc1Nc1ccc(OC)cc1	-6.3	-1.7	9.8	30.3*	i	100.0
CCOC(=O)c1nn(-c2ccccc2)c(C#N)c1N	-2.4	-1.5	32.4	39.2*	i	91.0
CCn1c(NC)cc(=O)n(C)c1=O	-2.1	-2.4	0.3	21.2*	i	103.0
CCOC(=O)c1sc(NC(=O)CCN2C(=O)c3cccc([N+](=O)[O-])c3C2=O)c(C(=O)OCC)c1C	-6.5	-0.8	11.0	2.5	i	91.0
CC(=O)Nc1c(C)ccc(CNC(=O)COc2ccc(F)cc2)c1C	9.8	1.2	2.4	9.6	i	92.0
Cc1cccc(N2CCN(C(=O)c3ccnn3C)CC2)c1C	5.7	6.1	-6.8	24.8*	i	91.0
CC1CN(C(=O)Nc2ccc(F)cc2F)CC(C)O1 (stereo unspecified)	-4.2	-3.3	-12.1	-4.3	i	98.0
Clc1ccc(C2[C@H]3CN(Cc4cccnc4)[C@H](c4ccccc4)C34CC2(c2cccnc2)C4)cn1 (stereo partly specified)	2.2	-3.3	.	-15.6	+	104.0
O=C(CN1C(=O)NC(Cc2ccccc2)C1=O)Nc1ccc(OC(F)(F)F)cc1 (stereo unspecified)	-5.5	3.7	-15.7	33.6*	i	99.0
O=C(Nc1cnc2ccccc2c1)N1CCCCC1	-10.6	-2.7	0.0	-7.2	i	84.0
COc1cccc(Nc2nc(-c3sc(NC(=O)c4ccccc4)nc3C)cs2)c1	-1.4	3.8	29.1	-15.8	+	108.0
c1ccc(-c2csc3nnc(SCc4ccc5c(c4)OCO5)n23)cc1	-1.3	1.4	-1.0	-8.5	+	102.0
O=C(O)c1ccc(CSC2CCCCC2)cc1	4.5	-1.4	3.1	22.1*	i	97.0
Cn1cnc(S(=O)(=O)N2CCCCC2c2cc(C(=O)Nc3cccc4c3CCCC4)no2)c1 (stereo unspecified)	.	-1.9	.	-0.6	i	100.0
O=C(Nc1ccc(-c2noc(COc3ccccc3Cl)n2)cc1)c1ccco1	3.9	-7.5	8.4	-1.5	+	99.0
NC(=S)N=Nc1c(O)cc(O)c2[nH]c(=O)ccc12	0.7	1.6	27.7	41.6*	i	94.0
Cc1nnc(SCC(=O)N2CCN(c3ccccc3)CC2)n1C1CC1	-1.1	4.3	19.9	-13.4	i	104.0

Screening results (PubChem BioAssay)
